Blank lines part the entries; values can stand above or below the compound they belong to.
Assays:
[1] = Displacement of [125I]-IMPY from amyloid beta (1 to 42) fibrils after 2 hrs by gamma-counting analysis
How it was run: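 Competition binding with aggregated Aβ1-42 fibrils and [125I]IMPY (60000−100000 cpm/100 μL) in 0.05% BSA (1 mL total); inhibitors 10⁻⁴−10^−8.5 M in ethanol. Incubated 37 °C for 2 h, then GF/B vacuum filtration with PBS (0.02 M, pH 7.4) washes and γ counting. Three repeats; IC50 converted to Ki by Cheng−Prusoff.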

[2] = test system: Heart; assay: Drug uptake in ICR mouse heart at 370 kBq/100 ul, iv at 30 mins by gamma-counting analysis; type: ADME, organism-based; conditions: in vivo, 0.5 h
How it was run: (§1)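 Male ICR mice (5 weeks, about 20 g) got 18F tracer in saline (370 KBq per 100 μL) via tail vein; n = 5 per time point, killed at 2, 10, 30, 60 min. Organs weighed and γ-counted; percent dose per gram wet tissue from comparison with diluted injectate aliquots.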

[3] = test system: Brain; assay: Drug uptake in ICR mouse brain at 370 kBq/100 ul, iv at 10 mins by gamma-counting analysis; type: ADME, organism-based; conditions: in vivo; how it was run: as §1
[4] = test system: Blood; assay: Drug uptake in ICR mouse blood at 370 kBq/100 ul, iv at 10 mins by gamma-counting analysis; type: ADME, organism-based; conditions: in vivo; how it was run: as §1
[5] = test system: Heart; assay: Drug uptake in ICR mouse heart at 370 kBq/100 ul, iv at 2 mins by gamma-counting analysis; type: ADME, organism-based; conditions: in vivo; how it was run: as §1
[6] = test system: Stomach; assay: Drug uptake in ICR mouse stomach assessed per organ at 370 kBq/100 ul, iv at 30 mins by gamma-counting analysis; type: ADME, organism-based; conditions: in vivo, 0.5 h
How it was run: (§2)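 Male ICR mice (5 weeks, about 20 g) got 18F tracer in saline (370 KBq per 100 μL) via tail vein; n = 5 per time point, killed at 2, 10, 30, 60 min. Organs removed and γ-counted against diluted injectate; expressed as % injected dose per organ.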

[7] = test system: Bone; assay: Drug uptake in ICR mouse bone at 370 kBq/100 ul, iv at 60 mins by gamma-counting analysis; type: ADME, organism-based, Bone element; conditions: in vivo, 1 h; how it was run: as §1
[8] = test system: Kidney; assay: Drug uptake in ICR mouse kidney at 370 kBq/100 ul, iv at 2 mins by gamma-counting analysis; type: ADME, organism-based; conditions: in vivo; how it was run: as §1
[9] = test system: Bone; assay: Drug uptake in ICR mouse bone at 370 kBq/100 ul, iv at 30 mins by gamma-counting analysis; type: ADME, organism-based, Bone element; conditions: in vivo, 0.5 h; how it was run: as §1
[10] = test system: Stomach; assay: Drug uptake in ICR mouse stomach assessed per organ at 370 kBq/100 ul, iv at 60 mins by gamma-counting analysis; type: ADME, organism-based; conditions: in vivo, 1 h
How it was run: (§3)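 Normal male ICR mice (5 weeks, about 20 g) received the ¹⁸F tracer in saline (370 KBq per 100 μL) by tail-vein injection. Groups of n = 5 were killed at 2, 10, 30 and 60 min. Organs were removed, weighed and γ-counted against diluted aliquots of the injectate, giving % dose per gram. Stomach and intestine were expressed per organ. The brain ratio is 2 min/60 min uptake. Values are mean ± SD.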

[11] = test system: Brain; assay: Drug uptake in ICR mouse brain at 370 kBq/100 ul, iv at 30 mins by gamma-counting analysis; type: ADME, organism-based; conditions: in vivo, 0.5 h; how it was run: as §1
[12] = test system: Kidney; assay: Drug uptake in ICR mouse kidney at 370 kBq/100 ul, iv at 60 mins by gamma-counting analysis; type: ADME, organism-based; conditions: in vivo, 1 h; how it was run: as §1
[13] = test system: Brain; assay: Ratio of drug uptake in brain at 2 mins to drug uptake in brain at 60 mins in ICR mouse at 370 KBq/100 ul, iv; type: ADME, organism-based; conditions: in vivo; how it was run: as §3
[14] = test system: Brain; assay: Drug uptake in ICR mouse brain at 370 kBq/100 ul, iv at 60 mins by gamma-counting analysis; type: ADME, organism-based; conditions: in vivo, 1 h; how it was run: as §1
[15] = test system: Blood; assay: Drug uptake in ICR mouse blood at 370 kBq/100 ul, iv at 2 mins by gamma-counting analysis; type: ADME, organism-based; conditions: in vivo; how it was run: as §1
[16] = test system: Blood; assay: Drug uptake in ICR mouse blood at 370 kBq/100 ul, iv at 60 mins by gamma-counting analysis; type: ADME, organism-based; conditions: in vivo, 1 h; how it was run: as §1
[17] = test system: Stomach; assay: Drug uptake in ICR mouse stomach assessed per organ at 370 kBq/100 ul, iv at 10 mins by gamma-counting analysis; type: ADME, organism-based; conditions: in vivo; how it was run: as §2
[18] = test system: Heart; assay: Drug uptake in ICR mouse heart at 370 kBq/100 ul, iv at 60 mins by gamma-counting analysis; type: ADME, organism-based; conditions: in vivo, 1 h; how it was run: as §1
[19] = test system: Spleen; assay: Drug uptake in ICR mouse spleen at 370 kBq/100 ul, iv at 60 mins by gamma-counting analysis; type: ADME, organism-based; conditions: in vivo, 1 h; how it was run: as §1
[20] = test system: Kidney; assay: Drug uptake in ICR mouse kidney at 370 kBq/100 ul, iv at 10 mins by gamma-counting analysis; type: ADME, organism-based; conditions: in vivo; how it was run: as §1
[21] = test system: Liver; assay: Drug uptake in ICR mouse liver at 370 kBq/100 ul, iv at 30 mins by gamma-counting analysis; type: ADME, organism-based; conditions: in vivo, 0.5 h; how it was run: as §1
[22] = test system: Brain; assay: Drug uptake in ICR mouse brain at 370 kBq/100 ul, iv at 2 mins by gamma-counting analysis; type: ADME, organism-based; conditions: in vivo; how it was run: as §1
[23] = test system: Lung; assay: Drug uptake in ICR mouse lung at 370 kBq/100 ul, iv at 10 mins by gamma-counting analysis; type: ADME, organism-based; conditions: in vivo; how it was run: as §1
[24] = test system: Spleen; assay: Drug uptake in ICR mouse spleen at 370 kBq/100 ul, iv at 10 mins by gamma-counting analysis; type: ADME, organism-based; conditions: in vivo; how it was run: as §1
[25] = test system: Stomach; assay: Drug uptake in ICR mouse stomach assessed per organ at 370 kBq/100 ul, iv at 2 mins by gamma-counting analysis; type: ADME, organism-based; conditions: in vivo; how it was run: as §2
[26] = test system: Blood; assay: Drug uptake in ICR mouse blood at 370 kBq/100 ul, iv at 30 mins by gamma-counting analysis; type: ADME, organism-based; conditions: in vivo, 0.5 h; how it was run: as §1
[27] = test system: Liver; assay: Drug uptake in ICR mouse liver at 370 kBq/100 ul, iv at 60 mins by gamma-counting analysis; type: ADME, organism-based; conditions: in vivo, 1 h; how it was run: as §1
[28] = test system: Kidney; assay: Drug uptake in ICR mouse kidney at 370 kBq/100 ul, iv at 30 mins by gamma-counting analysis; type: ADME, organism-based; conditions: in vivo, 0.5 h; how it was run: as §1
[29] = test system: Intestine; assay: Drug uptake in ICR mouse intestine assessed per organ at 370 kBq/100 ul, iv at 30 mins by gamma-counting analysis; type: ADME, organism-based; conditions: in vivo, 0.5 h; how it was run: as §2
[30] = test system: Intestine; assay: Drug uptake in ICR mouse intestine assessed per organ at 370 kBq/100 ul, iv at 60 mins by gamma-counting analysis; type: ADME, organism-based; conditions: in vivo, 1 h; how it was run: as §2
[31] = test system: Bone; assay: Drug uptake in ICR mouse bone at 370 kBq/100 ul, iv at 10 mins by gamma-counting analysis; type: ADME, organism-based, Bone element; conditions: in vivo; how it was run: as §1
[32] = test system: Liver; assay: Drug uptake in ICR mouse liver at 370 kBq/100 ul, iv at 10 mins by gamma-counting analysis; type: ADME, organism-based; conditions: in vivo; how it was run: as §1
[33] = test system: Heart; assay: Drug uptake in ICR mouse heart at 370 kBq/100 ul, iv at 10 mins by gamma-counting analysis; type: ADME, organism-based; conditions: in vivo; how it was run: as §1
[34] = test system: Intestine; assay: Drug uptake in ICR mouse intestine assessed per organ at 370 kBq/100 ul, iv at 10 mins by gamma-counting analysis; type: ADME, organism-based; conditions: in vivo; how it was run: as §2
[35] = n-Octanol-PBS buffer partition coefficient, log D of the compound at 1.5 MBq after 3 mins at pH 7.4; type: physicochemical
How it was run: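 The tracer was partitioned between n-octanol and PBS by vortexing for 3 min at room temperature, then centrifuged for 5 min at 3000 rpm. Samples of the octanol (50 μL) and aqueous (500 μL) layers were counted. log D is the log of the octanol/PBS counts-per-gram ratio. The octanol layer was repartitioned until values were consistent. Measured in triplicate and repeated three times.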

[36] = test system: Spleen; assay: Drug uptake in ICR mouse spleen at 370 kBq/100 ul, iv at 30 mins by gamma-counting analysis; type: ADME, organism-based; conditions: in vivo, 0.5 h; how it was run: as §1
[37] = test system: Lung; assay: Drug uptake in ICR mouse lung at 370 kBq/100 ul, iv at 30 mins by gamma-counting analysis; type: ADME, organism-based; conditions: in vivo, 0.5 h; how it was run: as §1
[38] = test system: Bone; assay: Drug uptake in ICR mouse bone at 370 kBq/100 ul, iv at 2 mins by gamma-counting analysis; type: ADME, organism-based, Bone element; conditions: in vivo; how it was run: as §1
[39] = test system: Intestine; assay: Drug uptake in ICR mouse intestine assessed per organ at 370 kBq/100 ul, iv at 2 mins by gamma-counting analysis; type: ADME, organism-based; conditions: in vivo; how it was run: as §2
[40] = test system: Spleen; assay: Drug uptake in ICR mouse spleen at 370 kBq/100 ul, iv at 2 mins by gamma-counting analysis; type: ADME, organism-based; conditions: in vivo; how it was run: as §1
[41] = test system: Liver; assay: Drug uptake in ICR mouse liver at 370 kBq/100 ul, iv at 2 mins by gamma-counting analysis; type: ADME, organism-based; conditions: in vivo; how it was run: as §1
[42] = test system: Lung; assay: Drug uptake in ICR mouse lung at 370 kBq/100 ul, iv at 2 mins by gamma-counting analysis; type: ADME, organism-based; conditions: in vivo; how it was run: as §1
[43] = test system: Brain; assay: Drug uptake in wild type C57BL6 mouse brain at 370 KBq/100 ul after 1 hr by autoradiographic analysis; type: ADME, tissue-based; conditions: in vitro
How it was run: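 Paraffin brain sections from 12-month-old male control C57BL6 mice were deparaffinized through xylene and graded ethanol, then held in PBS (0.2 M, pH 7.4) for 30 min. They were incubated with the ¹⁸F tracer (370 KBq per 100 μL) for 1 h at room temperature. Sections were washed in 40% EtOH, rinsed with water for 1 min, dried, and exposed to a phosphor plate for 2 h. The same sections were then stained with thioflavin S.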

[44] = test system: Lung; assay: Drug uptake in ICR mouse lung at 370 kBq/100 ul, iv at 60 mins by gamma-counting analysis; type: ADME, organism-based; conditions: in vivo, 1 h; how it was run: as §1

Ki [1]: 2.7 nM
SMILES: CN(C)c1ccc(-c2nc3ccc(OCCF)cc3s2)cn1

Drug uptake [2]: 2.97 % ID/g
Drug uptake [3]: 1.97 % ID/g
Drug uptake [4]: 3.05 % ID/g
Drug uptake [5]: 5.24 % ID/g
Drug uptake [6]: 9.26 %ID
Drug uptake [7]: 6.39 % ID/g
Drug uptake [8]: 8.27 % ID/g
Drug uptake [9]: 4.71 % ID/g
Drug uptake [10]: 6.45 %ID
Drug uptake [11]: 1.85 % ID/g
Drug uptake [12]: 3.21 % ID/g
Ratio [13]: 2.08
Drug uptake [14]: 1.82 % ID/g
Drug uptake [15]: 5.47 % ID/g
Drug uptake [16]: 2.87 % ID/g
Drug uptake [17]: 5.1 %ID
Drug uptake [18]: 2.73 % ID/g
Drug uptake [19]: 2.34 % ID/g
Drug uptake [20]: 5.14 % ID/g
Drug uptake [21]: 7.24 % ID/g
Drug uptake [22]: 3.79 % ID/g
Drug uptake [23]: 2.34 % ID/g
Drug uptake [24]: 2.69 % ID/g
Drug uptake [25]: 2.66 %ID
Drug uptake [26]: 2.74 % ID/g
Drug uptake [27]: 3.46 % ID/g
Drug uptake [28]: 4.2 % ID/g
Ki [1]: 9.9 nM
Drug uptake [29]: 28.15 %ID
Drug uptake [30]: 28.54 %ID
Drug uptake [31]: 2.7 % ID/g
Drug uptake [32]: 5.41 % ID/g
Drug uptake [33]: 3.51 % ID/g
Drug uptake [34]: 14.45 %ID
logD at 0.05 h [35]: 3.26
Drug uptake [36]: 2.41 % ID/g
Drug uptake [37]: 2.64 % ID/g
Drug uptake [38]: 1.79 % ID/g
Drug uptake [39]: 8.13 %ID
Drug uptake [40]: 3 % ID/g
Drug uptake [41]: 13.25 % ID/g
Drug uptake [42]: 3.03 % ID/g
Drug uptake [43]: Not Active
Drug uptake [44]: 1.87 % ID/g
SMILES: CN(C)c1ccc(-c2nc3cc(OCCOCCOCC[18F])ccc3o2)cn1
